Results: ChEMBL document CHEMBL1221386, “Synthesis and pharmacological evaluation of 3-aryl-3-azolylpropan-1-amines as selective triple serotonin/norepinephrine/dopamine reuptake inhibitors” (Bioorg Med Chem Lett, 2010)
pIC50: −log10 of the molar value.

Key:
[1] = Clearance in rat at 10 mg/kg, iv; format: ADME, organism-based; set-up: dose 10 mg/kg, route intravenous; details: in vivo
Mus musculus [2] = assay: Antidepressant activity in mouse assessed as reduction of mobility time at 3 mg/kg, po by tail suspension test; format: functional; set-up: scale not given: the % may be the effect or the level left
Outline: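 Mouse tail suspension test run as an oral dose–response. Read-out is percent reduction of immobility time; minimal effective dose taken at p<0.05.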

Mus musculus [3] = assay: Potentiation of […]-induced serotonin syndrome like behavior in mouse at 30 mg/kg, po; format: functional
Outline: (§1)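 Mice, oral dosing. For serotonin potentiation, 5-hydroxytryptophan (5-HTP, serotonin precursor) is given to induce serotonin syndrome-like head twitch/stereotypy counts. Response is expressed as % potentiation relative to control group (0%). Minimal effective dose is the lowest dose reaching p <0.05. Doses are in mg/kg.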

[4] = Volume of distribution at steady state in rat at 10 mg/kg, iv; format: ADME, organism-based; set-up: dose 10 mg/kg, route intravenous; details: in vivo, read-out: Vdss
Mus musculus [5] = assay: Antidepressant activity in po dosed mouse assessed as reduction of mobility time by tail suspension test; format: functional; details: read-out: MED
Outline: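 Mouse tail suspension test with oral dose–response. Read-out is immobility time, reported as % reduction of immobility. Minimal effective dose is the lowest dose giving p <0.05. Doses are in mg/kg.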

Cytochrome P450 3A4 = Cytochrome P450 3A4 (Homo sapiens, UniProt P08684); assay: Inhibition of CYP3A4; format: ADME
Cytochrome P450 3A4, sequence (P08684 whole entry): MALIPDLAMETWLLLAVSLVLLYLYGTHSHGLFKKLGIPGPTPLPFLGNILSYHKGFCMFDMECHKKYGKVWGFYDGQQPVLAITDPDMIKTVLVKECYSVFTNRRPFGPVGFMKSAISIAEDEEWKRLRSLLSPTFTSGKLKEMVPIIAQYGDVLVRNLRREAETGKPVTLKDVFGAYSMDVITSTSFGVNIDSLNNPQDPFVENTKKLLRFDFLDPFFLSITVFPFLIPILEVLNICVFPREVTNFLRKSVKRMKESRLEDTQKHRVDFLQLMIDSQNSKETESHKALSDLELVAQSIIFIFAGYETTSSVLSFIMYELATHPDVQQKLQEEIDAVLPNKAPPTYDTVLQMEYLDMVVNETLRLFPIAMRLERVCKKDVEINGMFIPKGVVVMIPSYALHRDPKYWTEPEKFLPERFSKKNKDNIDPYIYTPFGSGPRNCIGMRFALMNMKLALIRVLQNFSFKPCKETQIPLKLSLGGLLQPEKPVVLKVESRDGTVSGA

[6] = Half life in rat at 10 mg/kg, po; format: ADME, organism-based; set-up: dose 10 mg/kg, route oral; details: in vivo
Cytochrome P450 2D6 = Cytochrome P450 2D6 (Homo sapiens, UniProt P10635); assay: Inhibition of CYP2D6; format: ADME
Cytochrome P450 2D6, sequence (P10635 whole entry): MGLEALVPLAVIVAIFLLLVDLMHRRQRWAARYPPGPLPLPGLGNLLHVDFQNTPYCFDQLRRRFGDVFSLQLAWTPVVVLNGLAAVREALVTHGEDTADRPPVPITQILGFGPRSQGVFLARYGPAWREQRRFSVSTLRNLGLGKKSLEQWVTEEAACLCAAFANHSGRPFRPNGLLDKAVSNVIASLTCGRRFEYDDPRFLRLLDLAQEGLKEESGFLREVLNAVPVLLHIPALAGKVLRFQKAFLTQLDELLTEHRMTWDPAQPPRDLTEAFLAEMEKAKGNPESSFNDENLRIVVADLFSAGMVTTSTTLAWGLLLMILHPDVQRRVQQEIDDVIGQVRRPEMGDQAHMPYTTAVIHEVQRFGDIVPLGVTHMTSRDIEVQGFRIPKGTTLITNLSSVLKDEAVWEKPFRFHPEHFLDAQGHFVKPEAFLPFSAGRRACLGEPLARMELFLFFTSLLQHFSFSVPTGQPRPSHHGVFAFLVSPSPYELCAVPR

Mus musculus [7] = assay: Antidepressant activity in mouse assessed as change in locomotion at 30 mg/kg, po; format: functional
[8] = target: T1, Sodium-dependent noradrenaline transporter (Homo sapiens, UniProt P23975); assay: Inhibition of norepinephrine reuptake at human NET expressed in MDCK cells; format: cell-based
T1 sequence (P23975 whole entry): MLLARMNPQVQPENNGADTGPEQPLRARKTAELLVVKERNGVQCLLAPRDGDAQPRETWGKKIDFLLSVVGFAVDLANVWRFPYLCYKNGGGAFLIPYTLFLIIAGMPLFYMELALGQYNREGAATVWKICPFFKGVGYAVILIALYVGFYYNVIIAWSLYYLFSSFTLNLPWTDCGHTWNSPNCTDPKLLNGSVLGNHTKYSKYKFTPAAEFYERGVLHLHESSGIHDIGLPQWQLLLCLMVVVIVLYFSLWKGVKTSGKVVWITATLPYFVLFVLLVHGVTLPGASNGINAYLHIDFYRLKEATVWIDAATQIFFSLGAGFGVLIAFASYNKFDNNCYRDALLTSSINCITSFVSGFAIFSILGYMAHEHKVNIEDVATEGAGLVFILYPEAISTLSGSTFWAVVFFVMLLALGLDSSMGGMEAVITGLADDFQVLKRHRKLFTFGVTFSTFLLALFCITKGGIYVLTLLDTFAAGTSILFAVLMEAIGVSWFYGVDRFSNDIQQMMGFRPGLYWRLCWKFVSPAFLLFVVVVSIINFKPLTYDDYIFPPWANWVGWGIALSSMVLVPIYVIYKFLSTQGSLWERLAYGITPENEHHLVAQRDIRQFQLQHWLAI

Mus musculus [9] = assay: Antidepressant activity in mouse assessed as change in locomotion at 90 mg/kg, po; format: functional
Mus musculus [10] = assay: Antidepressant activity in mouse assessed as change in locomotion at 150 mg/kg, po; format: functional
Outline: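 Spontaneous locomotor activity in mice measured 1 h after oral dosing. Expressed relative to the control group set at 100%.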

[11] = target: T2, Sodium-dependent dopamine transporter (Homo sapiens, UniProt Q01959); assay: Inhibition of dopamine reuptake at human dopamine transporter expressed in CHO cells; format: cell-based
T2 sequence (Q01959 whole entry): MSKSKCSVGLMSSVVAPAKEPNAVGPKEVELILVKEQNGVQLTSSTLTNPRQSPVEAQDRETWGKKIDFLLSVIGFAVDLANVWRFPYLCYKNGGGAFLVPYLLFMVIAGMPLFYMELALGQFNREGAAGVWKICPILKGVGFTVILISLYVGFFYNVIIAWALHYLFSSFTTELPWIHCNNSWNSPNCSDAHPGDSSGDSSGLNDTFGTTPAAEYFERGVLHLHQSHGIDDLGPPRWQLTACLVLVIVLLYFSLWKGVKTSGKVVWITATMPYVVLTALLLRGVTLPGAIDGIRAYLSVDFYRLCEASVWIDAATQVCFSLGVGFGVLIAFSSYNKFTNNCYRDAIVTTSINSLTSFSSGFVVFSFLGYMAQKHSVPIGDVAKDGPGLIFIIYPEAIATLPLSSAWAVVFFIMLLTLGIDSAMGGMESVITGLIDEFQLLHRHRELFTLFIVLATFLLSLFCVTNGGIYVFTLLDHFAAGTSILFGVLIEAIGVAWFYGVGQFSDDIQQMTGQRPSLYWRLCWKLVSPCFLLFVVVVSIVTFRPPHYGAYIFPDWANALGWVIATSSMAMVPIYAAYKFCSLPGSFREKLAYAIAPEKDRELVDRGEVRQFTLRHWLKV
Outline: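 CHO-K1 cells stably expressing human DAT, assayed for [3H]DA uptake in duplicate. Nomifensine served as standard. IC50 determined.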

[12] = AUC in rat at 10 mg/kg, po; format: ADME, organism-based; set-up: dose 10 mg/kg, route oral; details: plasma
[13] = target: Sodium-dependent serotonin transporter (Rattus norvegicus) (UniProt P31652); assay: Displacement of [3H]paroxetine from SERT in rat cerebral cortex at 100 nM
Sodium-dependent serotonin transporter (Rattus norvegicus), sequence (P31652 whole entry): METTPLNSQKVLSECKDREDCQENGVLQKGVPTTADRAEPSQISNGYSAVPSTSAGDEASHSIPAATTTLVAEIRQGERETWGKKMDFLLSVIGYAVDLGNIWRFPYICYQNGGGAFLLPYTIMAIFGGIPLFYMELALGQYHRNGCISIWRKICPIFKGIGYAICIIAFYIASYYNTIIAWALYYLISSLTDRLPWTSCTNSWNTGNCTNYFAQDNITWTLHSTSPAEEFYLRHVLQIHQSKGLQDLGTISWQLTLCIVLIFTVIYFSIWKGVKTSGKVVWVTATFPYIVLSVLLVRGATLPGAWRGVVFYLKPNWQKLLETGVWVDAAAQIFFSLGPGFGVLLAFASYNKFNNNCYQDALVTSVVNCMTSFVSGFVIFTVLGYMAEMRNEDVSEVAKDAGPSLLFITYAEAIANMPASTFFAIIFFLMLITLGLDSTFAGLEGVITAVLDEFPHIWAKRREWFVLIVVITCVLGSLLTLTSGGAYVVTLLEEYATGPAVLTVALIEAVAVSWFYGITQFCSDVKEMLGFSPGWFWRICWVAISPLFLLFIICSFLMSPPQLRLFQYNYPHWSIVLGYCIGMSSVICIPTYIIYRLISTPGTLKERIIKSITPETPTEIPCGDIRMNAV

[14] = target: T3, 5-hydroxytryptamine receptor 2C (Homo sapiens) (UniProt P28335); assay: Inhibition of 5HT2C receptor at 10 uM
T3 sequence (whole entry): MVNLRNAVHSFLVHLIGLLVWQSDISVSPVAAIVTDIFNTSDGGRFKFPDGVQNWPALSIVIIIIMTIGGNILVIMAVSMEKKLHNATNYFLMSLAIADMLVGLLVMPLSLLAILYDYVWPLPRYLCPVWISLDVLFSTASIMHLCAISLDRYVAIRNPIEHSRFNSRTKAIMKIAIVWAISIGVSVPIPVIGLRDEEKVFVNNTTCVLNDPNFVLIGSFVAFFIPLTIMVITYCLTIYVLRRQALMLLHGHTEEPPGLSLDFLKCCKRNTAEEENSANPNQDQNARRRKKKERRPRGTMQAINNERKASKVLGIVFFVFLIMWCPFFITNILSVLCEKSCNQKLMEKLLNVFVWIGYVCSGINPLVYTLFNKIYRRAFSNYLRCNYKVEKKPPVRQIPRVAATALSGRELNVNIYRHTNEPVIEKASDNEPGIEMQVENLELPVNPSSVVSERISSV

Mus musculus [15] = assay: Analgesic activity in mouse assessed as reduction of acetic acid-induced writhing at 30 mg/kg
[16] = Oral bioavailability in rat at 10 mg/kg; format: ADME, organism-based; details: in vivo
[17] = target: T2, Sodium-dependent dopamine transporter; assay: Inhibition of dopamine reuptake at human dopamine transporter expressed in CHO cells at 100 nM
Mus musculus [18] = assay: Antidepressant activity in mouse assessed as reduction of mobility time by forced swimming test at 10 mg/kg, po; format: functional; set-up: scale not given: the % may be the effect or the level left
Outline: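 Mouse forced swimming test with oral dosing. Read-out is immobility time, expressed as % reduction of immobility. Minimal effective dose is the lowest dose with p <0.05. ED50 is given with 95% confidence limits. Doses are in mg/kg.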

Mus musculus [19] = assay: Potentiation of […]-induced serotonin syndrome like behavior in po dosed mouse; format: functional; details: read-out: MED; outline: as §1
[20] = Half life in rat at 10 mg/kg, iv; format: ADME, organism-based; set-up: dose 10 mg/kg, route intravenous; details: in vivo
Cytochrome P450 2C9 = Cytochrome P450 2C9 (Homo sapiens, UniProt P11712); assay: Inhibition of CYP2C9; format: ADME
Cytochrome P450 2C9, sequence (P11712 whole entry): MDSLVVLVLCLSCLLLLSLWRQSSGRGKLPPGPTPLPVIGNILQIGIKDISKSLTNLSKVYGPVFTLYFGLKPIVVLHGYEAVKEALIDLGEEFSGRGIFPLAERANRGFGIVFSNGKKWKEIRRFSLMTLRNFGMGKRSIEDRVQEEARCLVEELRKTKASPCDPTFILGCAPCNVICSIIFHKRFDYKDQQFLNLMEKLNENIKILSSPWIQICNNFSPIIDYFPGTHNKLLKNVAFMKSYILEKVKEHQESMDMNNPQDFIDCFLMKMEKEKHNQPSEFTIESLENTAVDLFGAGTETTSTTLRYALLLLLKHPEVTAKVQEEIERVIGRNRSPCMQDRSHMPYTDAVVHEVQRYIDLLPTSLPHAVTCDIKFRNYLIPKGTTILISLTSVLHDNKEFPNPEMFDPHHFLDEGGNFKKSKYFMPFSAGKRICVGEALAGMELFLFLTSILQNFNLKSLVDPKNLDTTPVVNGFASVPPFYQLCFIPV

[21] = target: T4, Sodium-dependent serotonin transporter (Homo sapiens, UniProt P31645); assay: Inhibition of serotonin reuptake at human SERT expressed in HEK293 cells at 100 nM
Target sequence in this assay (P31645 whole entry, looked up): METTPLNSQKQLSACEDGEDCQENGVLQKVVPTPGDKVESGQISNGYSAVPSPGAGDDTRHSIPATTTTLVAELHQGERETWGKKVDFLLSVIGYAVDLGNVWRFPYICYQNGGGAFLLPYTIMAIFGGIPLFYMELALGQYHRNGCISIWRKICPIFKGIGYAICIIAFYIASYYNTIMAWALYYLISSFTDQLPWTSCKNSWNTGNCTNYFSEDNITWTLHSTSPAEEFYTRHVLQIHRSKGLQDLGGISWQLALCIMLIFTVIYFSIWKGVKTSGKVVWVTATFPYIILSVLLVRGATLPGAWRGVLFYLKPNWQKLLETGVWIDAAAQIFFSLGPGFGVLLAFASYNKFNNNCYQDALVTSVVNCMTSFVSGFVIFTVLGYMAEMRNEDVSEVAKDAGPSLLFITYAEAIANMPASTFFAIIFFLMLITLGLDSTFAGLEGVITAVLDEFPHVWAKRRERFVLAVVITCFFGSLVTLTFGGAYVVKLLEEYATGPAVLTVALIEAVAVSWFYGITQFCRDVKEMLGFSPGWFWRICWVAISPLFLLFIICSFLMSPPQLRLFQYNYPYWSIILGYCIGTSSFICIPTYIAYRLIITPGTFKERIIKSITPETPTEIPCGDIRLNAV

[22] = AUC (0 to infinity) in rat at 10 mg/kg, iv; format: ADME, organism-based; set-up: time infinity, dose 10 mg/kg, route intravenous; details: plasma
[23] = target: T4, Sodium-dependent serotonin transporter; assay: Inhibition of serotonin reuptake at human SERT expressed in HEK293 cells; format: cell-based
Target sequence in this assay (P31645 whole entry): as the sequence (P31645 whole entry, looked up) above

[24] = Tmax in rat at 10 mg/kg, po; format: ADME, organism-based; set-up: dose 10 mg/kg, route oral; details: in vivo
[25] = target: T1, Sodium-dependent noradrenaline transporter; assay: Inhibition of norepinephrine reuptake at human NET expressed in MDCK cells at 100 nM
[26] = Half life in rat liver microsomes; format: ADME, Microsome
Outline: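 Metabolic stability in human or rat liver microsomes. Half-lives measurable up to 60 min.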

With `CNCC[C@@H](c1ccc(Cl)c(Cl)c1)n1nnc(C)n1` the clearance [1] was 42 mL/min/kg, the Activity (Mus musculus [2]) was 59.6% and the Activity (Mus musculus [3]) was 158%. It also gave a Vd [4] of 6.8 L/kg, a minimal effective dose (Mus musculus [5]) of 3 mg/kg and a pIC50 (Cytochrome P450 3A4) of under 5.00. It also gave a half-life [6] of 5.48 h, a pIC50 (Cytochrome P450 2D6) of 5.16 and an Activity (Mus musculus [7]) of 92%. For the same compound, the pIC50 [8] was 7.70, the Activity (Mus musculus [9]) was 142% and the Activity (Mus musculus [10]) was 134%. For the same compound, the pIC50 [11] was 7.24, the AUC [12] was 1280 ng·h/mL and the inhibition [13] was 61.2%. The inhibition [14] was 66%, the inhibition in vivo at 30 mg/kg (Mus musculus [15]) was 94.4% and the bioavailability [16] was 43.2%. It also gave an inhibition [17] of 62%, an Activity (Mus musculus [18]) of 14.9% and a minimal effective dose (Mus musculus [19]) of 30 mg/kg. It also gave a half-life [20] of 3.12 h, a pIC50 (Cytochrome P450 2C9) of under 5.00 and an inhibition [21] of 43%. The AUC(0-inf) [22] was 4150 ng·h/mL, the pIC50 [23] was 6.84 and the Tmax [24] was 0.75 h. For the same compound, the inhibition [25] was 84% and the half-life [26] was 0.933 h.
